The results in this text go back to ChEMBL document CHEMBL3351278, “Pyridine-3-carboxamide-6-yl-ureas as novel inhibitors of bacterial DNA gyrase: structure based design, synthesis, SAR and antimicrobial activity” (Eur J Med Chem, 2014).

Converted amounts (≈) assume the structure as drawn.

The test system of data set [1] is Enterococcus faecalis. The data set can be described thus: Antibacterial activity against Enterococcus faecalis ATCC 29212 incubated for 24 hrs by broth microdilution method. The data set is classed as functional. The conditions noted are these: ATCC 29212, 24 h.
In data set [2] the test system is Streptococcus pyogenes. The data set can be described thus: Antibacterial activity against Streptococcus pyogenes ATCC 51339 incubated for 24 hrs by broth microdilution method. The conditions noted are these: ATCC 51339, 24 h. It is filed as functional. (In general: Dilution methods test growth across graded concentrations, often in twofold steps.)
In data set [3] the test system is Staphylococcus aureus. Briefly: Antibacterial activity against Staphylococcus aureus ATCC 29213 expressing GyrB T173N mutant incubated for 24 hrs by broth microdilution method. To be noted: ATCC 29213, 24 h. It is filed as functional.
Data set [4] concerns Streptococcus pneumoniae. Briefly: Antibacterial activity against Streptococcus pneumoniae ATCC 49616 incubated for 24 hrs by broth microdilution method. The conditions noted are these: ATCC 49616, 24 h. It is filed as functional.
The subject of data set [5] is Staphylococcus aureus. Briefly: Antibacterial activity against Staphylococcus aureus ATCC 29213 incubated for 24 hrs by broth microdilution method. The conditions noted are these: ATCC 29213, 24 h. The data set is classed as functional.
In data set [6] the test system is Streptococcus pyogenes. Briefly: Antibacterial activity against Streptococcus pyogenes ATCC 51339 expressing ParE A53S mutant incubated for 24 hrs by broth microdilution method. To be noted: ATCC 51339, 24 h. It is filed as functional.
Data set [7] concerns Escherichia coli. Briefly: Antibacterial activity against Escherichia coli N43 expressing efflux pump mutant incubated for 24 hrs by broth microdilution method. The data set is classed as functional. To be noted: N43, 24 h.
The target in data set [8] is DNA gyrase (Escherichia coli, UniProt P0AES4+P0AES6). The data set can be described thus: Inhibition of Escherichia coli GyrB A2B2 subunits assessed reduction in DNA supercoiling activity by malachite green dye based by spectrophotometry. The data set is classed as protein-complex assay. The method, boiled down: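 Inhibition was measured as loss of ATPase activity of the E. coli GyrB enzyme and reported as IC50.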

In data set [9] the test system is Staphylococcus aureus. The data set can be described thus: Potency shift, ratio of MIC against Staphylococcus aureus ATCC 29213 in presence of 50% horse serum to MIC against taphylococcus aureus ATCC 29213 in absence of 50% horse serum. It is filed as functional.
Data set [10] has as its system Staphylococcus aureus. The data set can be described thus: Antibacterial activity against Staphylococcus aureus ATCC 29213 incubated for 24 hrs in presence of 50% horse serum by broth microdilution method. The conditions noted are these: ATCC 29213, 24 h. The data set is classed as functional.
The test system of data set [11] is Staphylococcus aureus. Briefly: Antibacterial activity against Staphylococcus aureus ATCC 29213 expressing GyrB T173N and ParE T167N mutant incubated for 24 hrs by broth microdilution method. The conditions noted are these: ATCC 29213, 24 h. The data set is classed as functional.
Data set [12] has as its system Escherichia coli. Briefly: Antibacterial activity against Escherichia coli ATCC 25922 incubated for 24 hrs by broth microdilution method. It is filed as functional. The conditions noted are these: ATCC 25922, 24 h.
In data set [13] the test system is Staphylococcus epidermidis. Briefly: Antibacterial activity against Staphylococcus epidermidis ATCC 12228 incubated for 24 hrs by broth microdilution method. The data set is classed as functional. To be noted: ATCC 12228, 24 h.
Data set [14] concerns Haemophilus influenzae. Briefly: Antibacterial activity against Haemophilus influenzae ATCC 49247 incubated for 24 hrs by broth microdilution method. It is filed as functional. The conditions noted are these: ATCC 49247, 24 h.
A short description of data set [15]: Retention time of the compound by HPLC method. The data set is classed as physicochemical.
The target of data set [16] is DNA topoisomerase 4 subunit B (Staphylococcus aureus, UniProt P0C1S7). Briefly: Inhibition of Staphylococcus aureus ParE.
For data set [17], the target named is DNA gyrase subunit B (Staphylococcus aureus, UniProt P0A0K8). Briefly: Inhibition of Staphylococcus aureus GyrB assessed reduction in DNA supercoiling activity by malachite green dye based by spectrophotometry.
Data set [18] deals with DNA topoisomerase 4 subunit B (Escherichia coli K-12, UniProt P20083). The data set can be described thus: Inhibition of Escherichia coli ParE.

For `CCNC(=O)Nc1cc(Nc2ccccc2)c(C(=O)Nc2ccc(N3CCOCC3)nc2)cn1`, the MIC in data set [1] was 0.25 µg/mL (≈ 0.542 µM); in data set [2], 1 µg/mL (≈ 2.17 µM); in [3], more than 64 µg/mL; in data set [4], 0.5 µg/mL (≈ 1.08 µM); in [5] it was 2 µg/mL (≈ 4.33 µM); in data set [6], 4 µg/mL (≈ 8.67 µM). Further, the MIC in data set [7] is more than 64 µg/mL; in data set [10], 16 µg/mL; in data set [11], more than 64 µg/mL; in data set [12], more than 64 µg/mL; in [13], 1 µg/mL (≈ 2.17 µM); in [14], more than 64 µg/mL. Besides, in data set [8], the IC50 (usually the midpoint of a concentration-inhibition curve) was determined as 110 nM. For the same compound, the Ratio in data set [9] turned out to be 8. For the same compound, the Retention_time in [15] is recorded as 1.47 min.
As to `CCNC(=O)Nc1cc(Nc2ccccc2)c(C(=O)Nc2cccnc2)cn1`, the MIC in data set [1] was found to be 0.125 µg/mL (≈ 0.332 µM); in [2], 1 µg/mL (≈ 2.66 µM); in data set [3] it was 4 µg/mL (≈ 10.6 µM); in [4] it was 0.25 µg/mL (≈ 0.664 µM); in data set [5] it was 1 µg/mL (≈ 2.66 µM); in data set [6], 2 µg/mL (≈ 5.31 µM). Further, the MIC in [7] is 8 µg/mL (≈ 21.3 µM); in [10], 4 µg/mL; in data set [11] it was more than 64 µg/mL; in data set [12], more than 64 µg/mL; in data set [13], 0.25 µg/mL (≈ 0.664 µM); in [14], more than 64 µg/mL. For the same compound, the 50% inhibitory concentration (IC50) in data set [8] amounted to 170 nM. For the same compound, the Ratio in [9] turned out to be 4. Further, the Retention_time in data set [15] is recorded as 1.36 min.
Regarding `CCNC(=O)Nc1cc(Nc2ccc(O)cc2)c(C(=O)Nc2cccnc2)cn1`, the IC50 in data set [16] was 86 nM; in [8], 28 nM; in data set [17], 24 nM; in data set [18], 940 nM. Further, the MIC in data set [5] was 8 µg/mL (≈ 20.4 µM); in data set [12] it was more than 64 µg/mL.
As for `CCNC(=O)Nc1cc(Nc2ccc(OC)cc2OC)c(C(=O)Nc2cccnc2)cn1`, the IC50 in [16] was determined as 800 nM; in data set [8], 46 nM; in [17], 41 nM; in [18], 42000 nM. Further, the MIC in data set [5] is 1 µg/mL (≈ 2.29 µM); in [12], more than 64 µg/mL.
For `CCNC(=O)Nc1cc(Nc2cccc(O)c2)c(C(=O)Nc2cccnc2)cn1`, the IC50 worked out at 36 nM in [8] and 780 nM in data set [18]. Also, the MIC in [12] was more than 64 µg/mL.
As for `CCNC(=O)Nc1cc(Nc2ccccc2)c(C(=O)Nc2cccc(C)c2)cn1`, the MIC in [1] was 0.125 µg/mL (≈ 0.321 µM); in data set [2] it was 2 µg/mL (≈ 5.14 µM); in [3] it was more than 64 µg/mL; in data set [4], 0.5 µg/mL (≈ 1.28 µM); in data set [5], 1 µg/mL (≈ 2.57 µM); in data set [6] it was more than 64 µg/mL. Further, the MIC in data set [7] was more than 64 µg/mL; in [11], more than 64 µg/mL; in data set [12], more than 64 µg/mL; in [13] it was 0.5 µg/mL (≈ 1.28 µM); in [14], more than 64 µg/mL. Further, 140 nM corresponded to half-maximal inhibition in data set [8] (IC50). The same compound returned a Retention_time in [15] of 1.68 min.
For the compound `CCNC(=O)Nc1cc(Nc2cccnc2)c(C(=O)Nc2ccccc2)cn1`, the MIC in data set [1] was 0.25 µg/mL (≈ 0.664 µM); in [2] it was 1 µg/mL (≈ 2.66 µM); in data set [5], 1 µg/mL (≈ 2.66 µM); in data set [10], 2 µg/mL; in data set [14] it was more than 64 µg/mL. The same compound returned an IC50 in data set [8] of 430 nM. Also, the Ratio in [9] is 2. Moreover, the Retention_time in [15] was determined as 1.46 min.
Regarding `CCNC(=O)Nc1cc(Nc2ccccc2)c(C(=O)Nc2ccc(NC(C)=O)nc2)cn1`, the MIC in data set [1] is 0.125 µg/mL (≈ 0.288 µM); in data set [2], 0.5 µg/mL (≈ 1.15 µM); in [3] it was more than 64 µg/mL; in data set [4], 0.125 µg/mL (≈ 0.288 µM); in data set [5] it was 2 µg/mL (≈ 4.61 µM); in [6], 2 µg/mL (≈ 4.61 µM). Besides, the MIC in data set [7] is more than 64 µg/mL; in data set [10], 8 µg/mL; in data set [11], more than 64 µg/mL; in data set [12] it was more than 64 µg/mL; in [13] it was 0.25 µg/mL (≈ 0.577 µM); in data set [14] it was more than 64 µg/mL. This compound had an IC50 in [8] of 39 nM. For the same compound, the Ratio in [9] stood at 4. In data set [15], this compound gave a Retention_time of 1.45 min.
On to `CCNC(=O)Nc1cc(Nc2ccccc2)c(C(=O)Nc2cccc(Cl)c2)cn1`, for which the MIC in [1] was determined as 0.125 µg/mL (≈ 0.305 µM); in [2] it was 4 µg/mL (≈ 9.76 µM); in data set [3], 1 µg/mL (≈ 2.44 µM); in [4], 1 µg/mL (≈ 2.44 µM); in data set [5], 0.5 µg/mL (≈ 1.22 µM); in [6] it was 32 µg/mL (≈ 78.1 µM). The MIC in data set [7] was more than 64 µg/mL; in data set [11], more than 64 µg/mL; in [12], more than 64 µg/mL; in data set [13], 0.5 µg/mL (≈ 1.22 µM); in data set [14], more than 64 µg/mL. In [8], this compound gave an IC50 of 150 nM. Further, the Retention_time in data set [15] was 1.71 min.
